The text below walks through data of ChEMBL document CHEMBL3396959, “Structural requirements for TLR7-selective signaling by 9-(4-piperidinylalkyl)-8-oxoadenine derivatives” (Bioorg Med Chem Lett, 2015).

Calls of active or inactive are those of the source. The rule behind the calls is not given here.

Data set [1] addresses T1, Toll-like receptor 7 (Homo sapiens, UniProt Q9NYK1).
T1 sequence (Q9NYK1 whole entry): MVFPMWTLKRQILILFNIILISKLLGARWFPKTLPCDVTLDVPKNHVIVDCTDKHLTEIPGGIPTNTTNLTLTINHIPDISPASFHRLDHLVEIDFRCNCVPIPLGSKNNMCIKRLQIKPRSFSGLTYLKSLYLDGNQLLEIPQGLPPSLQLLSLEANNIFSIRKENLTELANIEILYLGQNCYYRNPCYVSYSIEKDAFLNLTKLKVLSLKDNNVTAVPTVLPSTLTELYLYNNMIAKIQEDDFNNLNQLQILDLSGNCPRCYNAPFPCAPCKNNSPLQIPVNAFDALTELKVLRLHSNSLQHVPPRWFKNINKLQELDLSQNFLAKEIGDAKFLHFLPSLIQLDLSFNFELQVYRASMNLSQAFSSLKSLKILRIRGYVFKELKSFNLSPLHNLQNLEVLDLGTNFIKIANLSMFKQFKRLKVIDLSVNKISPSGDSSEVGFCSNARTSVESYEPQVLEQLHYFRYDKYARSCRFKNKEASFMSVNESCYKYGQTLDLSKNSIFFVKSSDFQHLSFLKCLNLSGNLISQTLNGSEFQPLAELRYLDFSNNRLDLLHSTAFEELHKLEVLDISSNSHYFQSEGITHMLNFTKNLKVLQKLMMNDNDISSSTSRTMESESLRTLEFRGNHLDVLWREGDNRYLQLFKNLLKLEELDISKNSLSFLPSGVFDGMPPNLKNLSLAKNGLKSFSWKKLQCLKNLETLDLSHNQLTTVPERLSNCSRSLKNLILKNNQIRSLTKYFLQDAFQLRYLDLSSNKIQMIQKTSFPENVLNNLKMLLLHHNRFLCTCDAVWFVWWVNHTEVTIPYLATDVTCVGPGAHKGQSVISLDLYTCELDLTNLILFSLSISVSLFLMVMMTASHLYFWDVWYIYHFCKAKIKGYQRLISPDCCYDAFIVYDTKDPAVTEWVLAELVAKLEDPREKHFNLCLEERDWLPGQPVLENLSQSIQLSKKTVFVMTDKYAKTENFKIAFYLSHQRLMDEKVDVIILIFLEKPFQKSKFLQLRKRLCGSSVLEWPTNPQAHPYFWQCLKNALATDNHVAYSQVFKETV
The data set is described as follows: Activation of human TLR7 expressed in HEK293 cells after 24 hrs by NFkappaB-mediated SEAP reporter gene assay. The class given is cell-based. The following applies: read-out: EC50. An outline of the steps: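 HEK293 cells stably transfected with hTLR7 or hTLR8 plus an NF-kB-driven SEAP reporter were kept in DMEM/10% FBS with selection antibiotics. Aqueous compound formulations were added for 24 h, and supernatant SEAP was read colorimetrically. Points were run in triplicate and averaged. Activity was scaled to the maximum of a reference agonist set at 100%. EC50 was taken from dose-response curves with 95% CI.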
A general note: In a reporter assay the amount or activity of a reporter protein is the signal.

The subject of data set [2] is HEK293. The data set is described as follows: Toxicity against human TLR8 expressing HEK293 cells after 24 hrs by live/dead fixable aqua staining method. It is filed as cell-based. As to conditions: hek293, 24 h. An outline of the steps: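 HEK293-hTLR8 reporter cells were stimulated with compound for 24 h. Cells were then incubated with Live/Dead fixable Aqua dye for 30 min, washed extensively, and read for viability by flow cytometry.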

Data set [3] has as its system PBMC. Briefly: Induction of TNFalpha production in primary human PBMC after 24 hrs by ELISA method. The class given is functional, cell-based. The procedure, abridged:
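Ficoll-isolated healthy-donor PBMCs at 0.5 × 10^6 cells/well in RPMI-1640/10% FBS were stimulated 24 h with aqueous compound. Supernatant TNFa was assayed with a […]. Data are from three donors in triplicate, with SEM shown.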

Data set [4] in a line: Induction of IL6 expression in human HLA-DR(+), CD11c(+) and CD123(-) expressing mDC after 24 hrs by intracellular cytokine staining method. It is filed as functional. The arrangement: concentration or dose not given beside the values. The procedure, abridged:
(§1)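 PBMCs were stimulated with aqueous compound for 24 h, with GolgiPlug (10 ng/ml) present for the final 6 h. Cells were washed and surface-stained for lineage markers (mDC HLA-DR+ CD11c+ CD123−; pDC HLA-DR+ CD11c− CD123+). They were then permeabilized with Perm/Fix buffer and stained with fluorochrome-conjugated anti-cytokine antibodies for flow cytometry.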

For data set [5], the system named is PBMC. Briefly: Induction of IFNgamma production in primary human PBMC after 24 hrs by ELISA method. It is filed as functional, cell-based.
The test system of data set [6] is PBMC. The data set is described as follows: Induction of IFNalpha production in primary human PBMC at 0.001 to 10 uM after 24 hrs by ELISA method. It is filed as functional, cell-based. The procedure, abridged:
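Fresh healthy-donor PBMCs were isolated by Ficoll and plated at 0.5 × 10^6 cells/well in RPMI-1640/10% FBS with antibiotics. Aqueous compound formulations were added for 24 h across 0.0001–10 µM. Supernatant IFNa was measured by ELISA. Data are from three donors, each run in triplicate, with SEM shown.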
In general terms: An ELISA detects its analyte on a solid surface through an enzyme-linked reagent.

Data set [7] relates to PBMC. The data set is described as follows: Reduction in IFNalpha production in primary human PBMC at >10 uM after 24 hrs by ELISA method. The class given is functional, cell-based.
The species named for data set [8] is Homo sapiens. Briefly: Induction of apoptosis in human HLA-DR(+), CD11c(-) and CD123(+) expressing pDC at 10 uM after 24 hrs by Annexin-V staining method. The class given is functional. The procedure, abridged: (§2)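 PBMCs were stimulated for 24 h with compound at doses of 0.01 nM, 1 nM, 100 nM and 10 µM. Cells were phenotyped into mDC (HLA-DR+ CD11c+ CD123−) and pDC (HLA-DR+ CD11c− CD123+) and stained with Annexin-V to read apoptosis by flow cytometry.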

For data set [9], the species on record is Homo sapiens. Briefly: Induction of apoptosis in human HLA-DR(+), CD11c(+) and CD123(-) expressing mDC at 10 uM after 24 hrs by Annexin-V staining method. The class given is functional. The procedure, abridged:
as §2

Data set [10] is filed under the species Homo sapiens. The data set is described as follows: Induction of TNFalpha production in human HLA-DR(+), CD11c(+) and CD123(-) expressing mDC after 24 hrs by intracellular cytokine staining method. It is filed as functional, cell-based. The procedure, abridged: as §1
Data set [11] is filed under the species Homo sapiens. The data set is described as follows: Induction of INFalpha production in human HLA-DR(+), CD11c(+) and CD123(-) expressing mDC after 24 hrs by […]. It is filed as functional.
Data set [12] is filed under the species Homo sapiens. Briefly: Induction of INFalpha production in human HLA-DR(+), CD11c(+) and CD123(-) expressing mDC after 24 hrs by intracellular cytokine staining method. It is filed as functional, cell-based. An outline of the steps:
as §1

The species named for data set [13] is Homo sapiens. Briefly: Induction of TNFalpha production in human HLA-DR(+), CD11c(-) and CD123(+) expressing pDC after 24 hrs by […]. It is filed as functional.
For data set [14], the species on record is Homo sapiens. Briefly: Induction of TNFalpha production in human HLA-DR(+), CD11c(-) and CD123(+) expressing pDC after 24 hrs by intracellular cytokine staining method. It is filed as functional, cell-based. The procedure, abridged: as §1
The species named for data set [15] is Homo sapiens. Briefly: Induction of INFalpha production in human HLA-DR(+), CD11c(-) and CD123(+) expressing pDC after 24 hrs by […]. It is filed as functional.
The species named for data set [16] is Homo sapiens. The data set is described as follows: Induction of INFalpha production in human HLA-DR(+), CD11c(-) and CD123(+) expressing pDC after 24 hrs by intracellular cytokine staining method. It is filed as functional, cell-based. The procedure, abridged: as §1
For data set [17], the species on record is Homo sapiens. Briefly: Induction of TNFalpha production in human HLA-DR(+), CD11c(+) and CD123(-) expressing mDC after 24 hrs by intracellular cytokine staining.

Take `CCCCOc1nc(N)c2[nH]c(=O)n(CC3CCNCC3)c2n1.Cl`: the concentration for a half-maximal effect (EC50) in data set [1] was 3.95 µM. The Activity result in [2] was “Non-toxic”; in data set [4], 2.95%; in data set [10], “Dose-dependent effect”; in [11] it was “Dose-dependent effect”; in data set [12] it was “Dose-dependent effect”; in [13], “Dose-dependent effect”. Also, the Activity entry in [14], in data set [15], in [16] and in data set [17] was “Dose-dependent effect” throughout. Moreover, the outcome in data set [3] and in data set [5] was inactive. For the same molecule, the outcome in data set [6], in data set [8] and in [9] was Active. In addition, the inhibition entry in [7] was “Dose-dependent effect”.

In general, EC50 refers to the concentration needed to bring the measured effect to its halfway point.
